According to PMC7065888 (Science Advances, 2020):

What was measured:
RBP2 = settings: cited from earlier work
recombinant mouse RBP2 = type: binding; settings: holo-RBP2 incubated with 2 molar excess of compound, room temperature, 15 min
recombinant apo-RBP2 = type: binding, mouse; settings: MS/MS-based detection
Procedure, shortened: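 Purified recombinant mouse RBP2 in apo form was incubated with the test lipid. The protein was then chromatographically repurified to strip unbound ligand, and lipid still associated with the protein was detected by tandem mass spectrometry.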

mouse RBP2 = biological target: T1, mouse RBP2 (Mus musculus, UniProt Q08652); type: binding
T1 sequence (Q08652 1-134): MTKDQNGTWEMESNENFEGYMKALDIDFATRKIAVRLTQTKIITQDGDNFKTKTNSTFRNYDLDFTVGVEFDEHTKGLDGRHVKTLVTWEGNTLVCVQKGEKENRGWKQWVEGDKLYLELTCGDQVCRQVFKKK

Compound | displacement of retinol from its RBP2 binding pocket (recombinant mouse RBP2) | also measured
CC1=C(/C=C/C(C)=C/C=C/C(C)=C/CO)C(C)(C)CCC1 [retinol, all-trans-retinol] |  | Kd for binding to RBP2 relative to the Kd values reported here for 2-MAG binding (RBP2): two to six times higher
CCCCC/C=C\C/C=C\C/C=C\C/C=C\CCCC(=O)OC[C@@H](O)CO [1-AG, 1-arachidonoylglycerol] | displaced retinol | 
CC1=C(/C=C/C(C)=C/C=C/C(C)=C/C=O)C(C)(C)CCC1 [retinaldehyde] |  | Kd for binding to RBP2 relative to the Kd values reported here for 2-MAG binding (RBP2): two to six times higher
CCCCC/C=C\C/C=C\CCCCCCCC(=O)OC(CO)CO [2-LG, 2-lineoylglycerol] | displaced retinol | 
CCCCC/C=C\C/C=C\C/C=C\C/C=C\CCCC(=O)OC(CO)CO [2-AG, 2-arachidonoylglycerol] | displaced retinol | ligand bound to RBP2 after chromatographic repurification (recombinant apo-RBP2): remained bound to RBP2; Kd (mouse RBP2): 0.0271 ± 0.0024 µM
CCCCC/C=C\C/C=C\CCCCCCCC(=O)NCCO [LEA, N-linoleoylethanolamine] | little displacement | 
CCCCCCCC/C=C\CCCCCCCC(=O)OC(CO)CO [2-OG, 2-oleoylglycerol] | displaced retinol | Kd (mouse RBP2): 0.0654 ± 0.0044 µM
CCCCC/C=C\C/C=C\C/C=C\C/C=C\CCCC(=O)NCCO [AEA, N-arachidinoylethanolamine] | little displacement | fold less effective than MAGs in displacing bound retinol from RBP2 (mouse RBP2; fluorescence emission spectra of holo-RBP2): ~ 25 fold
CCCCCCCCCCCCCC(=O)NCCO [MEA, N-myristoylethanolamine] | little displacement | 
